An excerpt weighted towards active compounds, which were near 1.5% of everything screened.
RAD54 inh: blocks human RAD54 Holliday junction branch migration; Q92698; FAM/BHQ fluorescence; inhibition, % at 10.4 µM; 0.14% of 360,000 active; AID 602329;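 active means mean normalized replicate activity at least 40 and at least half of replicates scoring 40 or more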;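 further: 0% = median of neutral control wells and 100% = median of positive control wells; inhibitors cause a drop in the FAM fluorescence signal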
dFosB act: enhances mouse delta FosB homodimer DNA binding. purified delta FosB, TAMRA-CDK5 oligo fluorescence polarization; percent of positive-control signal above neutral wells. activation, % at 25 µM. 0.99% of 340,000 active. AID 493131;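 active means mean activation above about 17%, with every replicate also reaching it, limit read from the data, passing the limit was not always enough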
RAD52 anneal inh: blocks human RAD52 DNA annealing | recombinant RAD52 DNA annealing, FRET fluorescence | inhibition, % at 18.7 µM | 0.46% of 360,000 active;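 active means every replicate showing at least 50% inhibition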
S100A4 inh HTS: S100A4-myosin IIA interaction inhibition | 0.14% of 360,000 active | inhibition, % at 10.7 µM | S100A4/TAMRA-MyoIIA peptide fluorescence polarization;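 active means mean inhibition of at least 70% across replicates, with every replicate also reaching that level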
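Test system: S100A4 monomer protein. Medium: HEPES buffer with Ca2+, pH 7.2. Reagent: fluorescent myosin IIA peptide, 5 nM. Compound dosing: single-point compound testing. Timing: 5 min between mix addition and reading. Benchmarks: DMSO neutral and TFP positive wells.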
MLL AF4-AF9 inh: MLL-AF4/AF9 protein interaction inhibition; 0.47% of 350,000 active; AID 651704; inhibition, % at 10 µM; AlphaScreen, biotin-AF4 peptide binding to FLAG-AF9;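 active means every replicate reaching a set inhibition limit, whatever the replicate mean, cut at about 25% in these data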;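 further: 0% = plate neutral control median and 100% = total signal loss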
Target sequence (P42568 whole entry, looked up): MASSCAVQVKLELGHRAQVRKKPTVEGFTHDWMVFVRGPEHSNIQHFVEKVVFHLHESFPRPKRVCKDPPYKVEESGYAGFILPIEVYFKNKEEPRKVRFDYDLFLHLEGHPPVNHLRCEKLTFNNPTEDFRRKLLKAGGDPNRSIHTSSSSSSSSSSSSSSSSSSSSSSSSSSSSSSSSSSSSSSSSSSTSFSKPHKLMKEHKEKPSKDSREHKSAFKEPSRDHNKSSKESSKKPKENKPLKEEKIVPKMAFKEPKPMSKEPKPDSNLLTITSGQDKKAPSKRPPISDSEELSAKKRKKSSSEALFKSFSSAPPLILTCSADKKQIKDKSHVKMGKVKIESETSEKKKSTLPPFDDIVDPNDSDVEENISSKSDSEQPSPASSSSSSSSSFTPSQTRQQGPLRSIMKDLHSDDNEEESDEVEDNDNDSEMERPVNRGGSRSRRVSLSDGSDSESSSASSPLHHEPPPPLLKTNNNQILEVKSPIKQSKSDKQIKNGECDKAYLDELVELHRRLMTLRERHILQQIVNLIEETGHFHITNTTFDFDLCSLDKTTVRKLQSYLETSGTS
* hit, by the source's call; i = inactive; nt = no result shown; ! = a repeat was not active.

SMILES | RAD54 inh | dFosB act | RAD52 anneal inh | S100A4 inh HTS | MLL AF4-AF9 inh
O=C1C(NS(=O)(=O)c2ccc(Cl)cc2)=C(N2CCCCC2)C(=O)c2ccccc21 | nt | 3 | -14 | -3 | 40*
COCC(=O)N1CC2(CN(Cc3nccs3)C2)c2c(n(C)c3cc(OC)ccc23)[C@H]1CO | nt | nt | nt | nt | 0
CN1/C(=C\C(=O)COC(=O)Cn2nnc(-c3ccccc3)n2)C(C)(C)c2ccccc21 | -5 | 52* | nt | nt | nt
Cc1ccc(NC(=O)N(CCCN2CCOCC2)Cc2cccnc2)cc1C | 3 | 5 | -2 | -8 | 39*
O=C1c2ccccc2C(Nc2ccccc2F)N1c1cccnc1 (stereo unspecified) | -2 | -3 | 0 | -1 | -2
COc1ccc(/C=N/Nc2cc(C)nc3ccccc23)cc1 | 97* | 53* | 91* | -8 | 17
COc1ccc(NC(=O)N2CC(=O)N3[C@@H](CO)[C@@H](c4ccc(/C=C/c5ccccc5)cc4)[C@@H]3C2)cc1 | nt | nt | -9 | -4 | 3
COc1cccc2c1C(=O)c1c(O)c3c(c(O)c1C2=O)C[C@@](O)(C(=O)CO)C[C@@H]3O[C@H]1C[C@H](N)[C@H](O)[C@H](C)O1 | -94 | -336 | i | 178* | 19
COc1ccc(NC(=O)Nc2ccc3c(c2)CC(=O)N([C@H](C)CO)C[C@@H](C)[C@@H](CN(C)C(=O)NC2CCCCC2)O3)cc1 | nt | nt | nt | nt | -4
CO[C@@H]1CN(C)C(=O)c2cc(NC(=O)Nc3cc(Cl)cc(Cl)c3)ccc2OC[C@H](C)NC[C@H]1C | nt | nt | 57* | nt | nt
N#C/C(=C/c1cn(-c2ccccc2)nc1-c1cccc(OCc2ccccc2)c1)C(=O)NCCCn1ccnc1 | -5 | 31* | nt | nt | nt
O=C(c1cccnc1)N1CCCCN2[C@H](C1)[C@H](c1ccc(C#Cc3ccccn3)cc1)[C@@H]2CO | -14 | nt | -81 | -5 | 25*
COc1cc(CN2C[C@@H]3N[C@H](C2)C3c2ccc(-c3ccncc3)cc2)cc(OC)c1 (stereo partly specified) | nt | nt | 11 | -1 | 4
CCN(C(=O)COC(=O)/C=C/c1ccc2c(c1)OCO2)c1c(N)n(Cc2ccccc2)c(=O)[nH]c1=O | -2 | 164* | -19 | -3 | -2
CCOc1ccc(-c2cc(N)n(S(=O)(=O)c3ccc(OC)c(OC)c3)n2)cc1 | 2 | 0 | -16 | -3 | 44*
COc1cccc(-c2ccc(C3[C@@H]4CN(S(=O)(=O)c5ccccc5C)C[C@H]3N4)cc2)c1 (stereo partly specified) | nt | nt | 73*! | -3 | 0
COc1ccc2c3c([nH]c2c1)[C@@H](CO)N(C(=O)Nc1cccc(F)c1)CC31CCN(CC2CC2)CC1 | nt | nt | -5 | 0 | 25*
CC(C)CC#Cc1ccc2c(c1)O[C@H](CN(C)C(=O)c1cnccn1)[C@@H](C)CN([C@@H](C)CO)S2(=O)=O | 2 | nt | 0 | 19 | 4
COCCNC(=S)Nc1ccc2nc(N3CCCC3)cc(C)c2c1 | 38 | 9 | nt | nt | nt
CCNC(=O)Nc1ccc2c(c1)C(=O)N(C)[C@@H]1CC[C@@H](CC(=O)NCc3ccccc3F)O[C@H]1CO2 | 6 | nt | 2 | 2 | 0
C[C@H](CO)N1C[C@H](C)[C@@H](CN(C)S(=O)(=O)c2ccc(F)cc2)Oc2ccc(NC(=O)Nc3cccc4ccccc34)cc2C1=O | -11 | nt | -11 | -9 | 4
CC1CCN(c2nc(/C=C/c3ccccc3)nc3ccccc23)CC1 | nt | -14 | -14 | -4 | 32*
O=C(COC(=O)c1oc2ccccc2c1CSc1ccc(Cl)cc1)NC1CCCC1 | nt | -10 | -26 | -2 | 2
CC(C)(C)N1C(=O)c2ccc(C(=O)Nc3ccc(-c4nc5ccccc5[nH]4)cc3)cc2C1=O | nt | -2 | nt | nt | nt
C[C@H]1CCCCO[C@@H](CN(C)Cc2ccc(C(=O)O)cc2)[C@@H](C)CN([C@@H](C)CO)C(=O)c2cc(NC(=O)c3ccncc3)ccc2O1 | -3 | nt | 106* | 2 | -3
SMILES | RAD54 inh | dFosB act | RAD52 anneal inh | S100A4 inh HTS | MLL AF4-AF9 inh
COc1ccc2c3c([nH]c2c1)[C@@H](CO)N(S(C)(=O)=O)CC31CCN(Cc2cccc(F)c2)CC1 | nt | nt | nt | nt | 27*
COc1ccc(NC(=O)c2c(N)no[n+]2[O-])cc1 | -12 | 21* | -2 | 4 | -1
C[C@@H]1CN([C@@H](C)CO)C(=O)Cc2cc(NC(=O)Nc3ccc4c(c3)OCO4)ccc2O[C@H]1CN(C)Cc1ccc2c(c1)OCO2 | -6 | nt | -15 | -6 | 25*
Cc1cc(N2CCN(c3ccccc3)CC2)nc2ccccc12 | 4 | -7 | -3 | -10 | 0
O=C(/C=C/c1cc[n+](CC(=O)c2ccc3cccc4c3c2CC4)cc1)c1ccc2cccc3c2c1CC3 | nt | 147* | nt | nt | nt
COc1ccc(CNC(=O)C[C@@H]2C=C[C@H](NC(=O)Nc3ccc4c(c3)OCO4)[C@H](CO)O2)cc1 | 6 | nt | -5 | 3 | -1
CN(C)C(=O)c1cccc(-c2cnc3c(NC=O)cc(-c4ccccc4Cl)cn23)c1 | -6 | nt | -10 | -2 | -1
CC1CCN(S(=O)(=O)c2cnc(Cl)c(Br)c2)CC1 | nt | -7 | -17 | 0 | 27*
O=C(Nc1ccc2oc(-c3ccccc3Cl)nc2c1)c1cncc(Br)c1 | 11 | 64* | nt | nt | nt
O=C(Nc1ccc(Cl)cc1)N1[C@@H]2CNC[C@H]1C2c1ccc(/C=C/c2ccccc2)cc1 (stereo partly specified) | nt | nt | 67*! | -8 | 0
C[C@@H]1CCCCO[C@@H](CN(C)CC2CCCCC2)[C@@H](C)CN([C@H](C)CO)C(=O)c2cc(NC(=O)CCCCCC(=O)Nc3ccccc3N)ccc2O1 | -4 | nt | -2 | 7 | -3
COc1ccc2c3c([nH]c2c1)[C@H](CO)N(S(C)(=O)=O)CC31CCN(Cc2cccc(F)c2)CC1 | nt | nt | nt | nt | 36*
COc1cc2c3nnc(-c4ccc(F)cc4)c-3cn(Cc3cccc(F)c3)c2cc1OC | nt | 38* | nt | nt | nt
C[C@H](CO)N1C[C@H](C)[C@@H](CN(C)C(=O)CN(C)C)Oc2cc(C#Cc3ccc(F)cc3)ccc2S1(=O)=O | 3 | nt | 52* | -17 | 12
O=C(CCN1CCCCC1)N[C@H]1CC[C@H](CCNS(=O)(=O)c2ccccc2)O[C@@H]1CO | 3 | nt | -10 | -10 | 1
COc1ccc2c3c([nH]c2c1)[C@H](CO)N(Cc1ccccc1)CC31CCN(CC2CC2)CC1 | nt | nt | 33 | 8 | 26*
Cc1ccccc1-c1ccc(C2[C@@H]3CN(S(=O)(=O)c4ccccc4C)C[C@H]2N3)cc1 (stereo partly specified) | nt | nt | 72*! | -25 | -5
O=c1[nH]c(N/N=C\c2ccc3c(c2)OCO3)nc2ccccc12 | -4 | 34* | -9 | -3 | 2
C[C@@H]1CN([C@@H](C)CO)C(=O)CCCn2nncc2CO[C@@H]1CN(C)C(=O)Nc1cccc(F)c1 | 5 | nt | 4 | 3 | -1
C[C@@H]1CCCCO[C@H](CN(C)Cc2ccc(C(=O)O)cc2)[C@H](C)CN([C@@H](C)CO)C(=O)c2cc(NC(=O)c3ccncc3)ccc2O1 | 5 | nt | 101* | -1 | -4
Cc1[nH]c2ccccc2c1CC#N | 5 | 4 | 3 | -2 | 3
